Measured values gathered from unrelated publications.
Lines come from different studies, so protocols differ.
Target: Vascular endothelial growth factor receptor 2 (KDR, Homo sapiens, UniProt P35968)

The remaining activity of `COc1ccc(NC(=O)c2c(Nc3ccccc3)sc(C#N)c2NC(=O)CNc2ccc([N+](=O)[O-])cc2)cc1` is reported as 71.8% (enzyme activity; inhibitor; 10 µM).
The remaining signal of `COc1ccc(COc2ccc(Cc3cnc(N)nc3N)cc2OC)cc1` is reported as 109% (cell-free assay; 0.5 µM).
`CC(C)c1ccc(NC(=O)c2cccs2)c(-c2nc3ccccc3[nH]c2=O)c1` gave an activity vs control of 25% (enzyme activity; inhibitor; 1 µM).
The activity vs control of `c1nc2c(Nc3ccc4c(c3)OCCO4)nc(Nc3ccc4c(c3)OCCO4)nc2[nH]1` is reported as 11% (enzyme activity; inhibitor; 10 µM).
`Cc1ccc(C(=O)NCc2ccsc2)cc1C#Cc1cn(C(C)C)c2ncnc(N)c12` gave an activity vs control of 0% (enzyme activity; inhibitor; 1 µM).
`COc1ccc(NC(=O)c2c(Nc3ccccc3)sc(C#N)c2NC(=O)CNc2ccc(Cl)cc2)cc1` gave a remaining activity of 61.3% (enzyme activity; inhibitor; 0.1 µM).
`C[C@H](c1cccc(C#N)c1)n1cc(Cl)cc(C(N)=O)c1=N` has a remaining binding of 88% (cell-free assay; competition with immobilised ligand; 1 µM).
With `O=C1Nc2ccc(Br)cc2/C1=C/c1cc2c([nH]1)CCCC2` the remaining signal was 70.9% (cell-free assay; 0.5 µM).
For `CNc1cccc2cc(C(=O)Nc3ccc(C(=O)O)cc3)c(=O)[nH]c12`, the inhibition was 4.8% (enzyme activity; inhibitor; 10 µM).
With `CN(C)c1ncnc(-c2ccc3nc(Nc4cc(CN5CCN(C(=O)CC(F)(F)F)CC5)ccn4)[nH]c3c2)c1Cl` the remaining binding was 74% (cell-free assay; competition with immobilised ligand; 1 µM).
The remaining activity of `COc1ccc(C=NNC(=O)c2sc(Nc3ccccc3)c(C(=O)Nc3ccc(OC)cc3)c2NC(C)=O)cc1` is reported as 35.1% (enzyme activity; inhibitor; 100 µM).
`CN(C)C1CCN(CC#Cc2nn(C3CCCC3)c3nc(NCc4ccccc4)ncc23)C1` (centres unmarked) gave an inhibition of 14% (enzyme activity; inhibitor; FRET; 1 µM).
`O=C(O)c1cc(-c2ccc(C3CCNCC3)cc2)c2ccc(-c3ccc(C(F)(F)F)cc3)cc2c1` has a remaining binding of 100% (cell-free assay; competition with immobilised ligand; 1 µM).
`Cc1[nH]c(/C=C2\C(=O)Nc3ccc(F)cc32)c(C)c1C(=O)N[C@H]1CCN(C(=O)N(C)C)C1` gave a remaining activity of 9% (enzyme activity; inhibitor; 1 µM).
The remaining signal of `Oc1cccc(-c2nc(N3CCOCC3)c3oc4ncccc4c3n2)c1` is reported as 85.9% (cell-free assay; 0.5 µM).
For `COc1ccc(NC(=O)c2c(Nc3ccccc3)sc(C(=O)NN=Cc3ccc(Cl)cc3)c2NC(C)=O)cc1`, the remaining activity was 60.6% (enzyme activity; inhibitor; 100 µM).
`Cc1c[nH]c2nccc(Oc3c(F)cc(Nc4cc(Cl)nc(N)n4)cc3F)c12` gave a remaining binding of 81% (cell-free assay; competition with immobilised ligand; 0.1 µM).
With `COc1cc2ncnc(Nc3ccc(Oc4ccccc4)cc3C)c2cc1OC` the inhibition was 14% (enzyme activity; inhibitor; 1 µM).
`COc1ccc(NC(=O)c2c(Nc3ccccc3)sc(C(=O)NN=Cc3cc(OC)c(OC)c(OC)c3)c2NC(C)=O)cc1` has a remaining activity of 82.1% (enzyme activity; inhibitor; 1 µM).
With `O=C(CSc1nc2nccnc2c(=O)n1CCc1ccccc1)Nc1nccs1` the inhibition was 10% (enzyme activity; inhibitor; 10 µM).
The inhibition of `CC/C(=N\NC(=O)NCc1cccc(O)c1)c1ccc(O)c(C)c1O` is reported as 2.7% (enzyme activity; inhibitor; 0.1 µM).
The remaining binding of `CS(=O)(=O)NCC[C@H](NC(=O)c1cncc2c1cnn2-c1ccc(F)cc1)c1ccnc(S(C)(=O)=O)c1` is reported as 100% (cell-free assay; competition with immobilised ligand; 1 µM).
For `Nc1ncnc2occ(-c3ccc(NC(=O)Nc4cc(C(F)(F)F)ccc4F)cc3)c12`, the remaining signal was 0% (cell-free assay; 20 µM).
`CC(=O)Nc1c(C(C)=O)c(=O)n(C)c2nc(-c3ccc(Cl)cc3Cl)c(-c3ccc(Cl)cc3)cc12` gave a remaining binding of 94% (cell-free assay; competition with immobilised ligand; 1 µM).
For `COc1ccc(NC(=O)c2c(Nc3ccccc3)sc(C#N)c2NC(=O)CNc2ccc(Br)cc2)cc1`, the remaining activity was 51.3% (enzyme activity; inhibitor; 1 µM).
The remaining binding of `CC(=O)N1CCC(c2ccc(C(=O)NC3=NCCN3)cc2C(F)(F)F)CC1` is reported as 80% (cell-free assay; competition with immobilised ligand; 1 µM).
With `CSc1nc(C)c(-c2ccnc(Nc3ccc(N4CCOCC4)cc3)c2)[nH]1` the inhibition was 95.1% (enzyme activity; inhibitor; 10 µM).
With `COc1ccc(-c2cnc3c(-c4ccsc4)cnn3c2)cc1` the remaining signal was 79.8% (cell-free assay; 0.5 µM).
The remaining activity of `COc1ccc(NC(=O)c2c(Nc3ccccc3)sc(C(=O)NN=Cc3ccc(OC)c(O)c3)c2NC(C)=O)cc1` is reported as 83.2% (enzyme activity; inhibitor; 0.1 µM).
`Cc1sc(C(=O)NC2COC2)cc1-n1cc(NC(=O)Nc2c(F)cccc2Cl)cn1` has a remaining activity of 88.2% (enzyme activity; inhibitor; 10 µM).
`N#Cc1ccc(Nc2ccc3[nH]c(=O)[nH]c3c2)c(Cl)c1` gave a remaining binding of 99% (cell-free assay; competition with immobilised ligand; 1 µM).
`N#CCCc1ccc2c(c1)-c1[nH]c3ccc([N+](=O)[O-])cc3c1CC(=O)N2` gave a remaining signal of 75.5% (cell-free assay; 0.5 µM).
